Rows were chosen to be rich in hits. Some 1.9% of all compounds tested hit in one or more screens of this group.
FID counter: counter-screen for HCV NS3 helicase inhibitors: DNA intercalator displacement | DNA fluorescent intercalator displacement, fluorescence | inhibition, % at 7.9 µM | hit rate 0.17% among 290,000; in the data active means inhibition above about 37%;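 further: 0% = vehicle and 100% = reference compound; higher means more ethidium bromide displaced from hairpin DNA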
VIM-2 inhibitor: blocks Pseudomonas aeruginosa VIM-2 metallo-beta-lactamase. purified VIM-2, nitrocefin hydrolysis, epi-absorbance fluorescence. AID 1527. hit rate 0.89% among 290,000. inhibition, % at 5.6 µM;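 active means inhibition above the mean of all tested compounds plus 3 SD, cutoff set per screening run, cut at about 7.5% in these data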;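 further: red hydrolysis product quenches plate fluorescence so inhibitors raise well fluorescence; 0% = enzyme with DMSO and 100% = DMSO without enzyme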
IMP-1 inh-1: inhibitors of Pseudomonas aeruginosa IMP-1 metallo-beta-lactamase; purified IMP-1, nitrocefin hydrolysis, epi-absorbance fluorescence; inhibition, % at 5.6 µM; hit rate 0.45% among 290,000; AID 1556;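 active means inhibition above the mean plus 3 SD of all compounds in the same screening run, cut at about 4.5% in these data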;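 further: 0% = IMP-1 with DMSO and 100% = DMSO wells lacking enzyme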
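System – purified recombinant IMP-1 beta-lactamase · Input – IMP-1 dispensed at 0.2 nM · Timing – 15 min preincubation plus 25 min reaction at 25 °C · Signal – Epi-absorbance fluorescence, 480 nm excitation, 530 nm emission · Measure – percent IMP-1 inhibition derived from blank-referenced optical density · Controls – Enzyme-plus-DMSO low control, enzyme-free DMSO high control · Replication – singlicate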
NS3 helicase inh: blocks Hepatitis C virus NS3 helicase unwinding; hit rate 0.56% among 290,000; NS3 helicase DNA unwinding, Cy5 molecular beacon fluorescence; inhibition, % at 10.9 µM;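 active means inhibition above the mean of all tested compounds plus 3 SD, set per campaign, cut at about 35% in these data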;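 further: 0% = DMSO wells and 100% = thioflavine S control wells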
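assay system = NS3 helicase fragment of HCV | buffer or medium = MOPS pH 6.5, MgCl2, DTT, Tween20, BSA | timing = 60 min unwinding reaction at 25 °C after ATP addition | signal = Cy5 beacon fluorescence read at start and 1 h | read-out basis = % inhibition of unwinding | control set = low DMSO, high thioflavine S at 110 µM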
IMP-1 inh-2: IMP-1 inhibition, counter-screen for VIM-2 inhibitors; purified IMP-1, nitrocefin hydrolysis, epi-absorbance fluorescence; 1,300 tested, under 10 active; shares compounds with VIM-2 inhibitor; inhibition, % at 5.6 µM; call rule not given here;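 further: 0% = enzyme with vehicle and 100% = vehicle without enzyme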
VIM-2 FRET inh: VIM-2 FRET inhibition, artifact counter-screen. hit rate 23% among 1,300. shares compounds with VIM-2 inhibitor. inhibition, % at 5.6 µM. purified VIM-2, CCF2 FRET substrate hydrolysis;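 active means inhibition above the mean of all tested compounds plus 3 SD, cut at about 19% in these data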;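 further: 0% = VIM-2 plus DMSO and 100% = no enzyme wells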
TEM-1 counter: selectivity counter-screen for VIM-2 inhibitors: E. coli TEM-1 inhibitors. Purified TEM-1, nitrocefin hydrolysis, epi-absorbance fluorescence. hit rate 3% among 1,300. shares compounds with VIM-2 inhibitor. inhibition, % at 5.6 µM;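 active means inhibition above that campaign's mean inhibition plus 3 SD, cut at about 0.46% in these data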;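 further: 0% = TEM-1 with DMSO and 100% = TEM-1 with 100 µM potassium clavulanate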
Target sequence (P62593 whole entry, looked up): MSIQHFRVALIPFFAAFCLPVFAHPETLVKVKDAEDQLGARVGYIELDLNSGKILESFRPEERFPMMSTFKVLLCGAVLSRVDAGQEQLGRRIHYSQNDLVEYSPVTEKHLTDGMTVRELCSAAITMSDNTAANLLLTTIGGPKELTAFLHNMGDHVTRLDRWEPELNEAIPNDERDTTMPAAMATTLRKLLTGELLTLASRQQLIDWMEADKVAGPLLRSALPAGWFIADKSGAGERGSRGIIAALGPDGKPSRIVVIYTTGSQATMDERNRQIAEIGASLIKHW
VIM-2 inh conf: confirmation of P. aeruginosa VIM-2 metallo-beta-lactamase inhibitors. shares compounds with VIM-2 inhibitor. purified VIM-2, nitrocefin hydrolysis, epi-absorbance. inhibition, % at 5.6 µM. hit rate 96% among 1,300;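 active means inhibition of the VIM-2 beta-lactamase enzyme above about 11% from the earlier first-round screen, limit read from the data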;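 further: 0% = VIM-2 with DMSO and 100% = buffer wells without enzyme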
The depositor's hits bear a star; . = no result given.

SMILES	FID counter	VIM-2 inhibitor	IMP-1 inh-1	NS3 helicase inh	IMP-1 inh-2	VIM-2 FRET inh	TEM-1 counter	VIM-2 inh conf
CCOc1ccccc1C(=O)Nc1cccc(-c2ccc3nncn3n2)c1	-32.7	21.2*	-0.1	0.1	-2.8	1.4	-8.3	31.3*
Cc1ccc(OCc2cc(C(=O)N3CCC(c4ccccc4Cl)C3)no2)cc1C (configuration not stated)	-35.5	-1.4	-1.9	-5.5	.	.	.	.
CC1=CCC2C(=O)N(c3cccc(C(=O)Nc4ccccc4Cl)c3)C(=O)C2C1 (configuration not stated)	-31.2	-3.7	-2.7	8.8	.	.	.	.
COCCNc1c2c(c(C#N)c3nc4ccccc4n13)CCCC2	-27.0	7.7	-3.8	-2.6	.	.	.	.
COCCCNC(=S)NNC(=O)c1ccc(S(=O)(=O)N2CCC(C)CC2)cc1	-18.6	-9.1	-3.8	-9.5	.	.	.	.
COc1cnc(-c2ccccn2)nc1Oc1cccc(C(F)(F)F)c1	-27.6	45.5*	-5.0	-52.1	-5.0	-28.9	-4.9	59.7*
COC(=O)c1c(C(=O)OC)c(-c2ccc(OC)cc2)n2c1CCC2	-28.4	1.5	-3.6	7.0	.	.	.	.
CCCn1c(SCC(=O)N2CCN(CC)CC2)nc2c1c(=O)n(C)c(=O)n2C	-4.3	52.2*	-0.8	12.0	-3.8	1.1	-6.2	61.4*
CC1CCN(CC(=O)Nc2ccc(S(=O)(=O)NC3CC3)cc2)CC1	3.1	-0.8	-0.8	-6.2	.	.	.	.
O=C1c2cccc3cccc(c23)C(=O)N1c1ccc(O)cc1	-3.4	8.4*	-3.2	23.8	.	.	.	.
C=CCn1c(-c2cccc(Cl)c2)n[nH]c1=S	-7.1	-1.2	-4.4	-0.5	.	.	.	.
Cc1n[nH]c(=O)c2c(NC(=O)CSc3nc4ccccc4c(=O)n3CCCOC(C)C)oc(C)c12	-28.2	-1.4	-3.7	5.8	.	.	.	.
COc1cc(NC(=O)C2=C(C)OCCS2)c(Cl)cc1C(=O)NCCN(C)C	0.9	14.3*	-2.3	-5.1	-2.5	4.4	-8.9	26.5*
O=C(N/N=C/C(Br)=C/c1ccccc1)c1ccncc1	-11.1	-1.3	-1.0	13.6	.	.	.	.
Cc1ccc(C)c(CSc2ccc3nnc(-c4ccccn4)n3n2)c1	-29.9	13.7*	-2.9	7.8	-3.4	-3.0	-7.7	24.8*
Brc1ccc(CSc2ccc3nnc(-c4ccccn4)n3n2)cc1	-12.9	25.0*	-2.8	-4.6	-3.8	-4.5	-7.2	51.6*
CCOc1ccccc1NC(=O)c1sc2ncn(CC(=O)N3CCOCC3)c(=O)c2c1C	-26.9	-0.6	-1.3	-1.2	.	.	.	.
CC(=O)C1=C(O)C(=O)N(CC(=O)O)C1c1ccccc1Cl (configuration not stated)	1.0	-2.1	-2.9	2.1	.	.	.	.
CN1CCN(C(=O)CNc2ccc(C(F)(F)F)cc2[N+](=O)[O-])CC1	20.5	23.9*	0.2	-3.9	-2.6	-2.1	-5.6	38.4*
O=C(C1CCN(c2ncnc3c2sc2cccc(F)c23)CC1)N1CCCC1	-32.0	12.9*	-3.7	-3.7	-2.0	2.7	-7.4	26.9*
CCc1cc(=O)oc2cc(C)cc(OC(C)C(=O)NC3CC(C)(C)NC(C)(C)C3)c12 (configuration not stated)	18.4	1.7	-1.8	3.8	.	.	.	.
CN1CCN(Cc2cc(COCc3ccccc3)c3cccnc3c2O)CC1	-0.6	12.4*	-2.4	-22.1	-3.2	32.7*	-4.8	33.0*
Nc1ccc(-c2c3ccccc3nc3ccccc23)cc1	10.9	9.6*	-1.4	-0.8	.	.	.	.
CN1CCN(CCNC(=O)c2cc3c(=O)n(C)c4ccccc4c3n2C)CC1	10.6	21.4*	2.2	-0.6	-2.1	5.1	-5.2	32.6*
O=C(Nc1ccc(Cl)cc1)c1cccc(NC2=NC3CS(=O)(=O)CC3S2)c1 (configuration not stated)	-2.3	-2.6	0.1	-0.9	.	.	.	.
SMILES	FID counter	VIM-2 inhibitor	IMP-1 inh-1	NS3 helicase inh	IMP-1 inh-2	VIM-2 FRET inh	TEM-1 counter	VIM-2 inh conf
O=c1c(Cc2ccccc2)c(O)c2cccc3c4c(n1c23)CCCC4	-8.9	-0.3	0.2	-3.6	.	.	.	.
CCCc1cc(=O)oc2c3c(cc(OCC(=O)N[C@@H](C)C(=O)O)c12)OC(C)(C)CC3	-23.2	17.5*	-0.1	22.6	-2.7	40.6*	-3.3	24.4*
COc1cc(C(=O)NC(C)c2ccc3ccccc3c2)cc(Cl)c1O (configuration not stated)	-15.6	-2.2	-1.6	-21.2	.	.	.	.
CC(=O)Cn1cnc2c(sc3nc(C)cc(C)c32)c1=O	-0.4	14.1*	-2.5	4.8	-3.0	-1.7	-5.3	16.8*
CCn1c2ccccc2c2nnc(SCC(=O)NC3CCS(=O)(=O)C3)nc21 (configuration not stated)	-4.3	3.0	-3.8	2.5	.	.	.	.
CCOc1cc(C2C(C#N)=C(N)Oc3n[nH]c(CC)c32)ccc1OCCN1CCOCC1 (configuration not stated)	-1.6	12.9*	-1.8	3.9	-2.4	2.4	-5.0	8.3*
CNC(=S)N/N=C(\C)c1ccc(-n2ccnc2)cc1	-0.4	23.4*	1.3	7.3	-3.8	-15.2	-7.3	43.0*
COC(=O)c1ccc(NC(=S)NNC(=O)c2ccccc2)cc1	12.3	-2.3	-0.5	-3.4	.	.	.	.
O=C(CCC(=O)N(CC(=O)NC1CCCCC1)CC1CCCO1)Nc1nccs1 (configuration not stated)	-21.8	1.0	-1.4	10.1	.	.	.	.
O=C(COc1cccc(-n2cnnn2)c1)Nc1ccc([N+](=O)[O-])cc1	1.3	-0.7	-1.5	4.5	.	.	.	.
CCCc1cc(=O)oc2cc(C)cc(OCC(=O)Nc3ccc(CN4CCOCC4)cc3)c12	14.6	13.7*	-0.7	-31.7	-4.0	-2.0	-7.8	20.3*
O=C(c1sc2cccc(F)c2c1Cl)N1CCN(c2ncccn2)CC1	-18.9	4.8	-2.0	-10.9	.	.	.	.
CN(C)C(=O)c1ccc(Nc2nc(-c3cccs3)nc3ccccc23)cc1	-15.8	21.9*	-1.5	-18.7	-3.1	0.2	-6.6	24.8*
C=CCn1c(-c2sccc2C)n[nH]c1=S	-0.3	8.8*	-3.5	8.5	.	.	.	.
CC(C)NC(=O)CNc1ccc(C(F)(F)F)cc1[N+](=O)[O-]	0.6	-3.7	-4.6	-3.4	.	.	.	.
Cc1cc(-c2nn3c(-c4ccccc4)nnc3s2)c2ccccc2n1	-13.9	12.7*	-3.9	20.6	-2.6	10.3	-3.9	35.4*
Oc1ccc(CN2CCN(Cc3ccccc3)CC2)c2cccnc12	-1.9	-1.4	-1.6	-19.5	.	.	.	.
CCOC(=O)c1oc2cc(O)ccc2c(=O)c1-c1ccccc1OC	-12.6	-1.9	-4.8	1.4	.	.	.	.
CN1C(=O)N(C)c2cccc3cccc1c23	-8.0	9.3*	-2.2	3.7	.	.	.	.
CCN1CCN(c2ccc(N=Cc3ccccc3O)cc2)CC1	15.7	39.6*	-10.3	-47.3	-7.8	-4.9	-6.3	28.0*
COCCNC(=O)COC(=O)c1cccnc1SC	-0.3	-0.1	-3.1	1.6	.	.	.	.

High-throughput results: PubChem, The Scripps Research Institute Molecular Screening Center
